ChEMBL document CHEMBL4680135, “Design, synthesis and biological evaluation of indole-2-carboxylic acid derivatives as IDO1/TDO dual inhibitors” (Eur J Med Chem, 2020)
Active and inactive are the calls of the source. The calls are words filed in the database; no cut-off is given here.

Legend:
[1] = molecular target: Tryptophan 2,3-dioxygenase (Homo sapiens, UniProt P48775); assay: Inhibition of recombinant human TDO assessed as reduction in kynurenine formation using L-tryptophan as substrate incubated for 45 mins by microplate reader assay
Chain of Tryptophan 2,3-dioxygenase (P48775 whole entry): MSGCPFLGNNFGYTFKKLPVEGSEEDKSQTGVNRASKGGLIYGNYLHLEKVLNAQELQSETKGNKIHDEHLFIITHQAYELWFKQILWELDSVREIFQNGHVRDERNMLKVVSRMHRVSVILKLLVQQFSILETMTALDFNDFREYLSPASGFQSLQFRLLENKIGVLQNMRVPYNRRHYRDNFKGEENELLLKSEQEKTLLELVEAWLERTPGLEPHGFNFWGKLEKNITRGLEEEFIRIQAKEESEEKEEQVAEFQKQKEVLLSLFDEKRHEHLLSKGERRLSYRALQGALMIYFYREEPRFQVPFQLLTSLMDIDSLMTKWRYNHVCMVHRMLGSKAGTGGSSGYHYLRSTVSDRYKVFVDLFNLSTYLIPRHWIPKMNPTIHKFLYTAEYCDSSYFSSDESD
In short: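 Purified recombinant human TDO (0.05 μM) in 100 mM potassium phosphate pH 6.5 with 40 mM neutralized ascorbate, 200 μg/mL catalase, 20 μM methylene blue, L-Trp substrate and compound; 37 °C, 45 min. Stopped with 30% TCA, 65 °C 15 min, then 2% p-dimethylaminobenzaldehyde in acetic acid; absorbance 490 nm; IC50 by curve fitting.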

[2] = molecular target: Indoleamine 2,3-dioxygenase 1 (Homo sapiens, UniProt P14902); assay: Inhibition of recombinant human IDO1 assessed as reduction in kynurenine formation using L-tryptophan as substrate incubated for 45 mins by microplate reader assay
Chain of Indoleamine 2,3-dioxygenase 1 (P14902 whole entry): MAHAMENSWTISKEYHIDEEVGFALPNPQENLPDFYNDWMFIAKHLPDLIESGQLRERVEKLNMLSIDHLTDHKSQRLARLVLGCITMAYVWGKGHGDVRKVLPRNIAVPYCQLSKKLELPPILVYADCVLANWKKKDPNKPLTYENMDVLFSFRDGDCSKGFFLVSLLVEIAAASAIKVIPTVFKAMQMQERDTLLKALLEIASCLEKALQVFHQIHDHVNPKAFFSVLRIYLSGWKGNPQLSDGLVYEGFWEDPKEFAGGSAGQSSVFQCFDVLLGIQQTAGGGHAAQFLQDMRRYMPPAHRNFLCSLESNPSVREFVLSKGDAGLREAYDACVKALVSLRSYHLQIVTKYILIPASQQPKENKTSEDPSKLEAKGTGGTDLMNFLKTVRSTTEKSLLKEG

A 172 [3] = assay: Inhibition of IDO1/TDO in IFNgamma-stimulated human A172 cells assessed as reduction in kynurenine formation at 100 uM using L-tryptophan as substrate incubated for 48 hrs by microplate reader analysis relative to control; type: cell-based
In short: (§1)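 A172 cells seeded at 4×10^4/well, next day given compound in 10% serum medium with IFNγ (final 100 ng/mL) and Trp (final 1 mmol/L), 48 h. Supernatant treated with 30% (w/v) TCA, heated 65 °C 15 min, mixed with 2% p-dimethylaminobenzaldehyde in acetic acid; kynurenine pigment read at 490 nm.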

B16-F10 [4] = assay: Antitumor activity against mouse B16F10 cells xenografted in C57BL6 mouse assessed as tumor growth inhibition at 50 mg/kg, po administered for 19 consecutive days relative to control; type: functional; details: 456 h, time 19 day, read-out: TGI
In short: (§2)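 B16F10 melanoma cells harvested in saline; 1×10^6 cells injected subcutaneously into C57BL/6 mice on day 0. Mice randomized; daily oral dosing from day 1, compound in 0.5% CMC-Na, vehicle controls given 0.5% CMC-Na orally; cyclophosphamide 100 mg/kg i.p. as reference group.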

B16-F10 [5] = assay: Antitumor activity against mouse B16F10 cells xenografted in C57BL/6 mouse assessed as tumor growth inhibition at 100 mg/kg, po administered for 19 consecutive days relative to control; type: functional; details: 456 h, time 19 day, read-out: TGI; in short: as §2
[6] = Toxicity in C57BL/6 mouse xenografted with mouse B16F10 cells assessed as body weight loss at 50 to 100 mg/kg, po administered for 19 consecutive days; type: organism-based; details: in vivo, 456 h, dose 50-100 mg/kg, time 19 day
In short: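 B16F10 cells (1×10^6) implanted subcutaneously in C57BL/6 mice on day 0; daily oral treatment from day 1 with compound suspended in 0.5% CMC-Na, vehicle group receiving 0.5% CMC-Na. Body weight of treated mice compared against vehicle control group.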

A 172 [7] = assay: Inhibition of IDO1/TDO in IFNgamma-stimulated human A172 cells assessed as reduction in kynurenine formation at 50 uM using L-tryptophan as substrate incubated for 48 hrs by microplate reader analysis relative to control; type: cell-based; in short: as §1
T-lymphocyte = assay: Reversal of IDO1/TDO-mediated suppression of mouse T-lymphocyte proliferation assessed as increase in mytomycin C treated LLC cells stimulated T-cells proliferation at 10 uM incubated for 3 days by Cell Titer Glo luminescent cell viability assay; type: cell-based; details: time 3.0 day
In short: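 Responder T lymphocytes from BALB/c mouse splenocytes (1×10^5/well) in RPMI 1640 with 10% FBS co-cultured with 1×10^4 LLC stimulator cells pretreated with mitomycin C (final 25 µg/mL, 37 °C, 1 h, washed thrice), plus compound; 37 °C, 5% CO₂, 3 days. Proliferation by CellTiter-Glo luminescence; mean of three replicate wells with SEM.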

Row | Compound | IC50 [1] | IC50 [2] | further results
1 | COc1ccc(Nc2cc(NC(C)=O)cc3[nH]c(C(=O)O)cc23)nc1 | 5.27 µM | 4.73 µM | 
2 | CC(=O)Nc1cc(Nc2ccc(F)nc2)c2cc(C(=O)O)[nH]c2c1 | 46.1 µM | 38.5 µM | 
3 | CC(=O)Nc1cc(Nc2ccc(F)c(OC(F)(F)F)c2)c2cc(C(=O)O)[nH]c2c1 | 3.62 µM | 1.37 µM | 
4 | CC(=O)Nc1cc(Nc2cccc3[nH]ncc23)c2cc(C(=O)O)[nH]c2c1 | 6.78 µM | 7.52 µM | 
5 | COc1ccc(Nc2ccc(F)c(Cl)c2)c2cc(C(=O)O)[nH]c12 | 19.5 µM | 32.4 µM | 
6 | O=C(O)c1cc2c(Nc3ccc(F)c(OC(F)(F)F)c3)ccc(F)c2[nH]1 | 16.5 µM | 16.3 µM | 
7 | COc1cc(Nc2cc(NC(C)=O)cc3[nH]c(C(=O)O)cc23)ccc1F | 2.49 µM | 1.23 µM | 
8 | O=C(O)c1cc2c(Nc3ccc(F)c(Br)c3)ccc(F)c2[nH]1 | 10.5 µM | 9.93 µM | 
9 | CCNc1cc(Nc2ccc(F)c(Cl)c2)c2cc(C(=O)O)[nH]c2c1 | 3.53 µM | 1.75 µM | 
10 | CC(=O)Nc1cc(Nc2ccc(C(F)(F)F)cc2)c2cc(C(=O)O)[nH]c2c1 | 23.2 µM | 55.5 µM | 
11 | COc1cc(Nc2ccc(F)c3[nH]c(C(=O)O)cc23)cc(OC)c1OC | 23.3 µM | 22.2 µM | 
12 | CC(=O)Nc1cc(Nc2ccc(F)c(C3CC3)c2)c2cc(C(=O)O)[nH]c2c1 | 5.45 µM | 2.95 µM | 
13 | COc1cc(Nc2cc(NC(C)=O)cc3[nH]c(C(=O)O)cc23)cc(OC)c1OC | 7.12 µM | 3.18 µM | inhibition (A 172 [3]): 77.7%; inhibition in vivo at 50 mg/kg (B16-F10 [4]): 43.2%; inhibition in vivo at 100 mg/kg (B16-F10 [5]): 44.7%; Activity [6]: Non-Toxic; inhibition (A 172 [7]): 55.9%; Activity (T-lymphocyte): Active
14 | CC(=O)Nc1cc(Nc2ccc(F)c(OCC(F)(F)F)c2)c2cc(C(=O)O)[nH]c2c1 | 9.63 µM | 4.62 µM | 
15 | CCNC1=C/C(=N\c2ccc(F)c(Cl)c2)c2cc(C(=O)O)[nH]c2C1=O | 0.025 µM | 0.018 µM | 
16 | CC(=O)Nc1cc(Nc2ccc(F)c(Oc3ccccc3)c2)c2cc(C(=O)O)[nH]c2c1 | 1.44 µM | 5.83 µM | 
17 | CCOc1cc(Nc2cc(NC(C)=O)cc3[nH]c(C(=O)O)cc23)ccc1F | 5.13 µM | 2.2 µM | 
18 | O=C(O)c1cc2c(Nc3ccc(F)c(Cl)c3)ccc(F)c2[nH]1 | 99.2 µM | 40.7 µM | 
19 | CC(=O)Nc1cc(Nc2ccc(F)cn2)c2cc(C(=O)O)[nH]c2c1 | 11.7 µM | 10.8 µM | 
20 | CC(=O)Nc1cc(Nc2ccc(OC(F)F)cc2)c2cc(C(=O)O)[nH]c2c1 | 5.5 µM | 3.18 µM | 
21 | CC(=O)Nc1cc(Nc2ccc(OC(F)(F)F)cc2)c2cc(C(=O)O)[nH]c2c1 | 5.71 µM | 23.7 µM | 
22 | O=C(O)c1cc2c(Nc3ccc(F)c4[nH]c(C(=O)O)cc34)ccc(F)c2[nH]1 | 3.48 µM | 2.72 µM | 

Further lines, with some results ahead:

Row | IC50 [1] | IC50 [2] | Compound | further results
23 | 1.7 µM | 1.83 µM | CC(=O)Nc1cc(Nc2ccc(F)c(C)c2)c2cc(C(=O)O)[nH]c2c1 | 
24 | 41.4 µM | 28.1 µM | O=C(O)c1cc2c(Nc3cc(Br)ccc3F)ccc(F)c2[nH]1 | 
25 | 22.5 µM | 35.6 µM | Cc1cc(Nc2ccc(F)c(Cl)c2)c2cc(C(=O)O)[nH]c2c1 | 
26 | 8.48 µM | 8.4 µM | CC(=O)Nc1cc(Nc2ccc(F)c(Cl)c2)c2cc(C(=O)O)[nH]c2c1 | 
27 | 3.01 µM | 1.71 µM | COc1ccc(Nc2cc(NC(C)=O)cc3[nH]c(C(=O)O)cc23)cc1 | 
28 | 31.4 µM | 54.4 µM | COc1cc(Nc2ccc(F)c3[nH]c(C(=O)O)cc23)ccc1F | 
29 | 4.46 µM | 1.48 µM | CCCOc1cc(Nc2cc(NC(C)=O)cc3[nH]c(C(=O)O)cc23)ccc1F | 
30 | 6.46 µM | 3.09 µM | CC(=O)Nc1cc(Nc2ccc(F)c(OC(C)C)c2)c2cc(C(=O)O)[nH]c2c1 | 
31 | 4.09 µM | 3.11 µM | CC(=O)Nc1cc(Nc2ccc(F)c(OCC3CC3)c2)c2cc(C(=O)O)[nH]c2c1 | 
32 | 1.55 µM | 1.17 µM | CC(=O)Nc1cc(Nc2ccc(F)c(F)c2)c2cc(C(=O)O)[nH]c2c1 | 
33 | 3.62 µM | 3.41 µM | COc1ccc(Nc2cc(NC(C)=O)cc3[nH]c(C(=O)O)cc23)cn1 | 
